Measured values reported in ChEMBL document CHEMBL2086232, “Exploration of the SAR of anti-invasive chalcones: synthesis and biological evaluation of conformationally restricted analogues” (Bioorg Med Chem, 2012).
Calls of active or inactive are those of the source. The calls are words filed in the database; no cut-off is given here.

Assays:
MCF7/6 [1] = test: Antiinvasive activity against human MCF7/6 cells assessed as inhibition of cell invasion across chick precultured heart fragments at 10 umol/L after 8 days by chick heart invasion assay; assay type: functional, cell-based
Method in brief: (§1)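 Heart fragments from 9-day-old chick embryos were precultured, then confronted with aggregates of invasive human MCF-7/6 mammary carcinoma cells with test compound present. Replicate cultures were graded at each concentration.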

MCF7/6 [2] = test: Antiinvasive activity against human MCF7/6 cells assessed as inhibition of cell invasion across chick precultured heart fragments at 1 umol/L after 8 days by chick heart invasion assay; assay type: functional, cell-based; method in brief: as §1
MCF7/6 [3] = test: Antiinvasive activity against human MCF7/6 cells assessed as inhibition of cell invasion across chick precultured heart fragments at 100 umol/L after 8 days by chick heart invasion assay; assay type: functional, cell-based; method in brief: as §1
MCF7/6 [4] = test: Antiinvasive activity against human MCF7/6 cells assessed as inhibition of cell invasion across chick precultured heart fragments at 0.1 umol/L after 8 days by chick heart invasion assay; assay type: functional, cell-based; method in brief: as §1
[5] = Toxicity against chick precultured heart fragments at 10 umol/L after 8 days by histological analysis; assay type: tissue-based, Gallus gallus; conditions: chicken, 192 h, 10 µM
[6] = Cytotoxicity against human MCF7/6 cells at 10 umol/L after 8 days by histological analysis; assay type: cell-based; conditions: mcf7/6, 192 h, 10 µM
Method in brief: (§2)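 Chick heart confronting cultures (9-day-old embryo precultured heart fragments plus MCF-7/6 aggregates, compound present) were examined on 7-µm histological sections. Replicate cultures were graded per concentration.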

[7] = Cytotoxicity against human MCF7/6 cells at 100 umol/L after 8 days by histological analysis; assay type: cell-based; conditions: mcf7/6, 192 h, 100 µM; method in brief: as §2

Row | Structure (SMILES) | Activity (MCF7/6 [1]) | Activity (MCF7/6 [2]) | Activity (MCF7/6 [3]) | Activity (MCF7/6 [4]) | Activity [5] | Activity [6] | Activity [7]
1 | COc1ccc(-c2cc(-c3ccc(Cl)cc3)on2)cc1 | inactive | inactive | – | – | – | – | –
2 | COc1ccc(C2=NOC(c3ccc(Cl)cc3)C2)cc1 (stereo not given) | – | inactive | inactive | – | – | – | –
3 | COc1cc(-c2oncc2-c2ccc(F)cc2)cc(OC)c1OC | Active | Active | – | inactive | Toxic | Toxic | Toxic
4 | COc1cc(C(=O)Cc2ccc(F)cc2)cc(OC)c1OC | inactive | inactive | Active | inactive | – | – | Toxic
5 | COc1cc(-c2cc(-c3ccc(F)cc3)on2)cc(OC)c1OC | Active | inactive | Active | inactive | – | – | Toxic
